# Experimental data published in ChEMBL document CHEMBL4346681, “Anticancer activity of the thiosemicarbazones that are based on di-2-pyridine ketone and quinoline moiety” (Eur J Med Chem, 2019).
# The source made the active and inactive calls. No cut-off for these calls is given here.
# What was measured:
# U-251 [1] = test: Induction of apoptosis in human U251 cells assessed as early apoptotic cells at 0.5 uM incubated for 48 hrs by annexin-V-FITC staining based cell counter assay (reference value: 0.70%); type: functional
# [2] = Selectivity index, ratio of IC50 for human NHDF cells to IC50 for human U251 cells
# HCT-116 [3] = test: Induction of cell cycle arrest in human HCT116 cells expressing wild type p53 assessed as cell accumulation at G0/G1 phase at 0.5 uM incubated for 48 hrs by cell counter based assay (reference value: 48.78 to 48.8%); type: functional
# HCT-116 [4] = test: Induction of cell cycle arrest in human HCT116 cells expressing wild type p53 assessed as cell accumulation at G2/M phase at 0.5 uM incubated for 48 hrs by cell counter based assay (Rvb 30.63 to 32.4%); type: functional
# MCF7 [5] = test: Induction of cell cycle arrest in human MCF7 cells assessed as cell accumulation at G0/G1 phase at 0.5 uM incubated for 48 hrs by cell counter based assay (reference value: 50.1 to 51.48%); type: functional
# U-251 [6] = test: Induction of cell cycle arrest in human U251 cells assessed as cell accumulation at S phase at 0.5 uM incubated for 48 hrs by cell counter based assay (reference value: 28.85 to 33%); type: functional
# U-251 [7] = test: Induction of cell cycle arrest in human U251 cells assessed as cell accumulation at G2/M phase at 0.5 uM incubated for 48 hrs by cell counter based assay (reference value: 5.3 to 6.5%); type: functional
# HCT-116 [8] = test: Induction of apoptosis in human HCT116 cells expressing wild type p53 assessed as early apoptotic cells at 0.5 uM incubated for 48 hrs by annexin-V-FITC staining based cell counter assay (reference value: 1.4%); type: functional
# MCF7 [9] = test: Induction of apoptosis in human MCF7 cells assessed as viable cells at 0.5 uM incubated for 48 hrs by annexin-V-FITC staining based cell counter assay (reference value: 80.2 to 87.38%); type: functional; details: MCF7, 48 h, read-out: Activity
# MCF7 [10] = test: Induction of apoptosis in human MCF7 cells assessed as increase in cytochrome c release at 4 times antiproliferative IC50 incubated for 24 hrs by Western blot analysis relative to control; type: functional
# Method in brief: (§1)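 HCT 116 p53+/+ or MCF-7 cells, 0.5·10^6 per dish, overnight, then 24 h at four-fold IC50. Lysed in RIPA buffer with protease/phosphatase inhibitors and EDTA. 20 µg protein per lane on SDS-PAGE, transferred to nitrocellulose, blocked in 5% milk/TPBS. Primary antibodies 1:1000 overnight at 4°C, then HRP secondary, chemiluminescence. Densitometry normalized to β-actin; at least three experiments.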
# HCT-116 [11] = test: Induction of apoptosis in human HCT116 cells expressing wild type p53 assessed as decrease in cdc2 expression level at 4 times antiproliferative IC50 incubated for 24 hrs by Western blot analysis relative to control; type: functional; method in brief: as §1
# MCF7 [12] = test: Induction of apoptosis in human MCF7 cells assessed as decrease in cdc2 expression level at 4 times antiproliferative IC50 incubated for 24 hrs by Western blot analysis relative to control; type: functional; method in brief: as §1
# HCT-116 [13] = test: Induction of apoptosis in human HCT116 cells expressing wild type p53 assessed as decrease in cyclin D1 expression level at 4 times antiproliferative IC50 incubated for 24 hrs by Western blot analysis relative to control; type: functional; method in brief: as §1
# MCF7 [14] = test: Induction of apoptosis in human MCF7 cells assessed as decrease in cyclin D1 expression level at 4 times antiproliferative IC50 incubated for 24 hrs by Western blot analysis relative to control; type: functional; method in brief: as §1
# HCT-116 (Homo sapiens) = test: Induction of oxidative stress in human HCT116 cells assessed as reactive oxygen species generation at 1 uM incubated for 24 hrs by CellROX green/Hoechst 33342 staining based assay
# MCF7 [15] = test: Induction of apoptosis in human MCF7 cells assessed as increase in cleaved PARP expression level at 4 times antiproliferative IC50 incubated for 24 hrs by Western blot analysis; type: functional, cell-based; method in brief: as §1
# MCF7 [16] = test: Decrease in p21 protein expression in human MCF7 cells at 4 times antiproliferative IC50 incubated for 24 hrs by Western blot analysis relative to control; type: functional; design: scale not given: the % may be the effect or the level left; method in brief: as §1
SMILES,Activity (U-251 [1]),Ratio IC50 [2],Activity (HCT-116 [3]),Activity (HCT-116 [4]),Activity (MCF7 [5]),Activity (U-251 [6]),Activity (U-251 [7]),Activity (HCT-116 [8]),viability at 0.5 µM (MCF7 [9]),Activity (MCF7 [10]),inhibition (HCT-116 [11]),inhibition (MCF7 [12]),inhibition (INH) (HCT-116 [13]),inhibition (INH) (MCF7 [14]),Activity (HCT-116 (Homo sapiens)),inhibition (HCT-116 [13]),Activity (MCF7 [15]),inhibition (INH) (HCT-116 [11]),inhibition (INH) (MCF7 [12]),Activity (MCF7 [16])
Fc1ccc(N2CCN(C(=S)N/N=C\c3ccccn3)CC2)cc1,2.2%,>1168.22,36.7 - 38.78%,32.62 - 37%,26.9 - 27.95%,40.9 - 41%,7.95 - 8.6%,15.3%,42.2 to 46.2%,90%,inactive,Active,90%,90%,Active,–,–,–,–,–
O=[N+]([O-])c1ccc(N2CCN(C(=S)N/N=C\c3ccccn3)CC2)cc1,3.35%,365.84,36.2 - 38.48%,31.02 - 34.9%,19.73 - 22.7%,39.3 - 40.7%,9.8 - 10.9%,8.3%,36.9 to 39.4%,60%,–,–,–,–,Active,inactive,–,–,–,–
N#Cc1ccc(N2CCN(C(=S)NN=C(c3ccccn3)c3ccccn3)CC2)cc1,3.2%,44,37.58 - 38%,37 - 38.02%,37.15 - 39.8%,41.4 - 42.6%,9.8 - 9.9%,6%,72 to 75.8%,50%,inactive,Active,70%,–,Active,–,–,–,–,–
COc1ccc(N2CCN(C(=S)N/N=C\c3ccccn3)CC2)cc1,1.8%,>130.68,38.8 - 41.18%,32.94 - 35.6%,34 - 37.28%,38.25 - 41.5%,7.75 - 8.5%,6.5%,53.8 to 59%,60%,–,Active,–,70%,–,–,–,–,–,–
FC(F)(F)c1ccc(N2CCN(C(=S)N/N=C\c3ccc4ccccc4n3)CC2)nc1,0.8%,126.12,28.7 - 30.62%,40.46 - 41.7%,20.55 - 23.8%,43.2 - 43.3%,7.8 - 8%,9.8%,20.6 to 21.6%,70%,–,–,–,–,Active,inactive,Active,70%,70%,–
S=C(N/N=C\c1ccc2ccccc2n1)N1CCN(c2ccc(Cl)c(Cl)c2)CC1,1.75%,31.42,27.5 - 30.02%,40.24 - 42.2%,24.4 - 25%,39.55 - 44.1%,10.25 - 11.5%,4.05%,52.1 to 54.5%,50%,inactive,–,90%,–,–,–,–,–,–,–
S=C(NN=C(c1ccccn1)c1ccccn1)N1CCN(c2ccc(Cl)c(Cl)c2)CC1,3.4%,85.18,29.8 - 30.8%,34.2 - 34.7%,35 - 36.4%,38.65 - 39.6%,10.1 - 10.2%,8.65%,54.4 to 60.8%,–,inactive,Active,80%,80%,Active,–,–,–,–,30%
O=[N+]([O-])c1ccc(N2CCN(C(=S)N/N=C\c3ccc4ccccc4n3)CC2)cc1,1.1%,0.58,37 - 38.4%,31.6 - 36.84%,29.45 - 29.7%,33.15 - 36.3%,6.85 - 8.7%,1.05%,85.2 to 86%,50%,–,–,90%,–,–,–,Active,–,–,50%
